Test results: paper PMC4800337 (Kidney international, 2016)
Where no end group is shown, it is not given here.

Key:
[1] = Liver toxicity by serum transaminases in 5/6Nx+AngII mice; format: in vivo, mouse; details: mice 5/6Nx+AngII treated with 5A 5 mg/kg/day, 4 weeks
Outline: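 C57BL/6 mice underwent 5/6 nephrectomy: left kidney resection at week −1, then right nephrectomy at week 0. Animals were kept if the resected-to-removed kidney weight ratio was 0.5–0.65. Buprenorphine was given at 0.1 mg/kg after surgery and 0.05 mg/kg at 18 h. Val5-AngII (0.75 µg/kg/min, in sterile water) and 5A (5 mg/kg/day) were infused by separate subcutaneous osmotic mini-pumps placed at right nephrectomy.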

[2] = biological target: human CD36 (CD36-overexpressing HeLa cells) (Homo sapiens, UniProt P16671); test: Competition with Alexa-Fluor-488 oxLDL uptake in CD36-overexpressing HeLa cells; format: cell-based
Sequence of human CD36 (CD36-overexpressing HeLa cells) (P16671 whole entry): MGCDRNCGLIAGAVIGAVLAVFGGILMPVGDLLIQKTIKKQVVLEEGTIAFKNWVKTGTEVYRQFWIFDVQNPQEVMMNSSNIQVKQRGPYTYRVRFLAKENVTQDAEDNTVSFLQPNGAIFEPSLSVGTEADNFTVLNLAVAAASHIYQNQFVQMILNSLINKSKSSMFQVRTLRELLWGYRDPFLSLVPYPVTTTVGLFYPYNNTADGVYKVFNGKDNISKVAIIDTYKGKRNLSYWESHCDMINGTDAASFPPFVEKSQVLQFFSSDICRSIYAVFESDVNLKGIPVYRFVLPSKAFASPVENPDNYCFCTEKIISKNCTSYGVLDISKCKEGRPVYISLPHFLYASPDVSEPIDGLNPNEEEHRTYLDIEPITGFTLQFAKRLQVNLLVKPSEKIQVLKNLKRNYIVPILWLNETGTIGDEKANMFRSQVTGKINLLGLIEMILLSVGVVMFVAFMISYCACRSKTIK

**Q.** With “DWLKAFYDKVAEKLKEAFPDWAKAAYDKAAEKAKEAA [5A]” as the sequence, how does the “Liver toxicity, serum transaminases” value [1] read?
**A.** did not have liver toxicity

**Q.** What about the IC50 [2] of the same sequence?
**A.** 7.5 µM

**Q.** And the Ki [2]?
**A.** 1.45 µM
